Laboratory results: ChEMBL document CHEMBL3616436, “Synthesis, cytotoxicity and antimicrobial activity of thiourea derivatives incorporating 3-(trifluoromethyl)phenyl moiety” (Eur J Med Chem, 2015)
In brackets after ≈: the same amount, converted by molar mass. Activity calls are given as the source filed them. The rule behind the calls is not given here.

Assays:
[1] = Cytotoxicity against human MT4 cells; format: cell-based
[2] = tested on: Vesicular stomatitis virus; test: Antiviral activity against Vesicular stomatitis virus ATCC VR 1540 infected in African green monkey Vero 76 cells assessed as reduction of virus-plaque formation after 2 days by crystal violet staining; format: functional, organism-based; conditions: ATCC VR 1540, Vero, 48 h
[3] = tested on: Human immunodeficiency virus 1; test: Antiviral activity against HIV1 3B infected in human MT4 cells assessed as protection against virus-induced cytopathogenicity by MTT assay; format: functional, organism-based; conditions: Human immunodeficiency virus 1, 3B
[4] = Cytotoxicity against bovine MDBK cells assessed as cell viability after 48 to 96 hrs by MTT assay; format: cell-based, Bos taurus; conditions: cattle
[5] = Antiviral activity against Bovine viral diarrhea virus 1-NADL ATCC VR-534 infected in MDBK cells assessed as protection against virus-induced cytopathogenicity after 3 to 4 days by MTT assay; format: functional, cell-based; conditions: Bovine viral diarrhea virus isolates and strains, ATCC VR-534, MDBK
Outline: (§1)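 Cells seeded in 96-well plates (BHK 5x10^4, MDBK 3x10^4 cells/well), grown overnight to confluence, infected at m.o.i. 0.01 (BHK for Reo-1, MDBK for BVDV); serial compound dilutions in maintenance medium with 0.5% inactivated FBS added after 1 h; viability by MTT after 3–4 days at 37°C; EC50 for 50% protection by linear regression.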

[6] = Cytotoxicity against BHK cells assessed as cell viability after 48 to 96 hrs by MTT assay; format: cell-based, Mesocricetus auratus; conditions: hamster
Yellow fever virus = test: Antiviral activity against Yellow fever virus 17D infected in BHK cells assessed as protection against virus-induced cytopathogenicity after 3 to 4 days by MTT assay; format: functional, cell-based
[7] = tested on: Mammalian orthoreovirus 1; test: Antiviral activity against Reovirus type-1 ATCC VR-214 infected in BHK cells assessed as protection against virus-induced cytopathogenicity after 3 to 4 days by MTT assay; format: functional, cell-based; conditions: Mammalian orthoreovirus 1, ATCC VR-214, BHK; outline: as §1
[8] = Cytotoxicity against African green monkey Vero 76 cells assessed as cell viability after 48 to 96 hrs by crystal violet staining; format: cell-based; conditions: chlorocebus sabaeus
Coxsackievirus B5 = test: Antiviral activity against Human coxsackievirus B5 ATCC VR-29 infected in African green monkey Vero 76 cells assessed as reduction of virus-plaque formation after 3 days by crystal violet staining; format: functional, organism-based; conditions: Enterovirus B, ATCC VR-29, Vero, 72 h
Outline: (§2)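 Plaque reduction: Vero-76 at 2x10^5 cells/well grown to confluent monolayers, infected 2 h at 50–100 PFU/well; after removing unadsorbed virus, overlay of D-MEM, 1% inactivated FBS, 0.75% methylcellulose with or without serial compound dilutions; 3 days at 37°C, fixed and stained with crystal violet in 50% ethanol, plaques counted; EC50 by linear regression.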

Poliovirus 1 = test: Antiviral activity against Poliovirus type 1 ATCC VR-1562 infected in African green monkey Vero 76 cells assessed as reduction of virus-plaque formation after 2 days by crystal violet staining; format: functional, organism-based; conditions: Enterovirus C, ATCC VR-1562, Vero, 48 h
Vaccinia virus = test: Antiviral activity against Human Vaccinia virus ATCC VR-1549 infected in African green monkey Vero 76 cells assessed as reduction of virus-plaque formation after 3 days by crystal violet staining; format: functional, organism-based; conditions: Orthopoxvirus vaccinia, ATCC VR-1549, Vero, 72 h
Human alphaherpesvirus 1 = test: Antiviral activity against Human herpesvirus 1 KOS ATCC VR-1493 infected in African green monkey Vero 76 cells assessed as reduction of virus-plaque formation after 3 days by crystal violet staining; format: functional, organism-based; conditions: Human alphaherpesvirus 1, KOS ATCC VR1493, Vero, 72 h; outline: as §2
Staphylococcus aureus [9] = test: Antimicrobial activity against Staphylococcus aureus NCTC 4163 at 400 ug after 18 hrs by disc-diffusion method; format: functional; conditions: NCTC 4163, 18 h, read-out: IZ
Outline: (§3)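 Disc diffusion on Mueller-Hinton II agar per CLSI; 9 mm paper discs loaded with 400 µg compound from DMSO solution, dried, placed on agar; growth inhibition zone diameter read after 18 h at 35°C.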

Staphylococcus aureus [10] = test: Antimicrobial activity against Staphylococcus aureus ATCC 25923 at 400 ug after 18 hrs by disc-diffusion method; format: functional; conditions: ATCC 25923, 18 h, read-out: IZ; outline: as §3
Staphylococcus aureus [11] = test: Antimicrobial activity against Staphylococcus aureus ATCC 6538 at 400 ug after 18 hrs by disc-diffusion method; format: functional; conditions: ATCC 6538, 18 h, read-out: IZ; outline: as §3
Staphylococcus aureus [12] = test: Antimicrobial activity against Staphylococcus aureus ATCC 29213 at 400 ug after 18 hrs by disc-diffusion method; format: functional; conditions: ATCC 29213, 18 h, read-out: IZ; outline: as §3
[13] = tested on: Staphylococcus epidermidis; test: Antimicrobial activity against Staphylococcus epidermidis ATCC 12228 at 400 ug after 18 hrs by disc-diffusion method; format: functional; conditions: ATCC 12228, 18 h, read-out: IZ; outline: as §3
[14] = tested on: Staphylococcus epidermidis; test: Antimicrobial activity against Staphylococcus epidermidis ATCC 35984 at 400 ug after 18 hrs by disc-diffusion method; format: functional; conditions: ATCC 35984, 18 h, read-out: IZ; outline: as §3
Bacillus subtilis = test: Antimicrobial activity against Bacillus subtilis ATCC 6633 at 400 ug after 18 hrs by disc-diffusion method; format: functional; conditions: ATCC 6633, 18 h, read-out: IZ; outline: as §3
Bacillus cereus = test: Antimicrobial activity against Bacillus cereus ATCC 11778 at 400 ug after 18 hrs by disc-diffusion method; format: functional; conditions: ATCC 11778, 18 h, read-out: IZ; outline: as §3
Enterococcus hirae = test: Antimicrobial activity against Enterococcus hirae ATCC 10541 at 400 ug after 18 hrs by disc-diffusion method; format: functional; outline: as §3
Enterococcus faecalis = test: Antimicrobial activity against Enterococcus faecalis ATCC 29212 at 400 ug after 18 hrs by disc-diffusion method; format: functional; conditions: ATCC 29212, 18 h, read-out: IZ; outline: as §3
Micrococcus luteus [15] = test: Antimicrobial activity against Micrococcus luteus ATCC 10240 at 400 ug after 18 hrs by disc-diffusion method; format: functional; conditions: ATCC 10240, 18 h, read-out: IZ; outline: as §3
Micrococcus luteus [16] = test: Antimicrobial activity against Micrococcus luteus ATCC 9341 at 400 ug after 18 hrs by disc-diffusion method; format: functional; conditions: ATCC 9341, 18 h, read-out: IZ; outline: as §3
Proteus vulgaris = test: Antimicrobial activity against Proteus vulgaris NCTC 4635 at 400 ug after 18 hrs by disc-diffusion method; format: functional; outline: as §3
Staphylococcus aureus [17] = test: Antimicrobial activity against Staphylococcus aureus NCTC 4163 after 18 hrs by twofold serial microdilution method; format: functional; conditions: NCTC 4163, 18 h
Staphylococcus aureus [18] = test: Antimicrobial activity against Staphylococcus aureus ATCC 25923 after 18 hrs by twofold serial microdilution method; format: functional; conditions: ATCC 25923, 18 h
Staphylococcus aureus [19] = test: Antimicrobial activity against Staphylococcus aureus ATCC 6538 after 18 hrs by twofold serial microdilution method; format: functional; conditions: ATCC 6538, 18 h
Staphylococcus aureus [20] = test: Antimicrobial activity against Staphylococcus aureus ATCC 29213 after 18 hrs by twofold serial microdilution method; format: functional; conditions: ATCC 29213, 18 h
[21] = tested on: Staphylococcus epidermidis; test: Antimicrobial activity against Staphylococcus epidermidis ATCC 12228 after 18 hrs by twofold serial microdilution method; format: functional; conditions: ATCC 12228, 18 h
[22] = tested on: Staphylococcus epidermidis; test: Antimicrobial activity against Staphylococcus epidermidis ATCC 35984 after 18 hrs by twofold serial microdilution method; format: functional; conditions: ATCC 35984, 18 h
[23] = tested on: Mycobacterium tuberculosis; test: Antimycobacterial activity against Mycobacterium tuberculosis H37Rv ATCC 25618; format: functional
Outline: (§4)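 Classical test-tube successive-dilution method in Youmans' modification of Proskauer and Beck liquid medium with 10% bovine serum. Inoculum came from 14-day cultures. DMSO stock was 10 mg/mL, diluted geometrically in medium. Tubes were incubated at 37 °C. Concentrations tested were 3.1, 6.2, 12.5, 25, 50 and 100 µg/ml. MIC is the minimum concentration inhibiting growth relative to compound-free tubes.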

[24] = tested on: Mycobacterium tuberculosis; test: Antimycobacterial activity against drug-sensitive Mycobacterium tuberculosis Spec. 192; format: functional; outline: as §4

## O=C(NC(=S)Nc1cccc(C(F)(F)F)c1)c1ccccc1
[1]
  CC50: > 100 µM
[2]
  EC50: > 100 µM
[3]
  EC50: > 100 µM
[4]
  CC50: > 100 µM
[5]
  EC50: > 100 µM
[6]
  CC50: > 100 µM
Yellow fever virus
  EC50: > 100 µM
[7]
  EC50: > 100 µM
[8]
  CC50: > 100 µM
Coxsackievirus B5
  EC50: > 100 µM
Poliovirus 1
  EC50: > 100 µM
Vaccinia virus
  EC50: > 100 µM
Human alphaherpesvirus 1
  EC50: > 100 µM
Staphylococcus aureus [9]
  zone of inhibition at 400 µg/disc: 17 mm
Staphylococcus aureus [10]
  zone of inhibition at 400 µg/disc: 17 mm
Staphylococcus aureus [11]
  zone of inhibition at 400 µg/disc: 17 mm
Staphylococcus aureus [12]
  zone of inhibition at 400 µg/disc: 17 mm
[13]
  zone of inhibition at 400 µg/disc: 17 mm
[14]
  zone of inhibition at 400 µg/disc: 16 mm
Bacillus subtilis
  zone of inhibition at 400 µg/disc: 17 mm
Bacillus cereus
  zone of inhibition at 400 µg/disc: 14 mm
Enterococcus hirae
  inhibition zone (IZ): inactive
Enterococcus faecalis
  zone of inhibition at 400 µg/disc: 12 mm
Micrococcus luteus [15]
  zone of inhibition at 400 µg/disc: 19 mm
Micrococcus luteus [16]
  zone of inhibition at 400 µg/disc: 17 mm
Proteus vulgaris
  inhibition zone (IZ): inactive
Staphylococcus aureus [17]
  MIC: 32 µg/mL (≈ 98.7 µM)
Staphylococcus aureus [18]
  MIC: 32 µg/mL (≈ 98.7 µM)
Staphylococcus aureus [19]
  MIC: 32 µg/mL (≈ 98.7 µM)
Staphylococcus aureus [20]
  MIC: 32 µg/mL (≈ 98.7 µM)
[21]
  MIC: 64 µg/mL (≈ 197 µM)
[22]
  MIC: 64 µg/mL (≈ 197 µM)
[23]
  MIC: > 100 µg/mL
[24]
  MIC: > 100 µg/mL
